Source: PubChem BioAssay
SENP8 block-1: SENP8 protease inhibition | Q96LD8 | purified SENP8, Z-RLRGG-aminoluciferin cleavage, luminescence | inhibition, % at 10 µM | hit rate 1.2% among 330,000; in the data active = inhibition above about 50%
Target sequence (Q96LD8 whole entry, looked up): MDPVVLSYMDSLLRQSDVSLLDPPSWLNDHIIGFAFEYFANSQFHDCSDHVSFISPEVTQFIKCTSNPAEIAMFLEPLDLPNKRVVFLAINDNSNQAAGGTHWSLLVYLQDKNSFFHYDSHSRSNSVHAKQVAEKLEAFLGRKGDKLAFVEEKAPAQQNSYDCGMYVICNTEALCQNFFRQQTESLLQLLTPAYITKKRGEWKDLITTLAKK
SENP8 block-2: inhibitors of human SENP8 protease | Q96LD8 | recombinant SENP8, Nedd8 substrate fluorescence | inhibition, % at 20 µM | hit rate 0.64% among 360,000 | AID 602440; in the data active = inhibition mostly above about 40%, no sharp cut-off; inactive = mostly below about 27%
Apaf-1 inh: blocks human Apaf-1 apoptosome activity; O14727; reconstituted apoptosome caspase-3 activity, DEVD-Rh110 fluorescence; inhibition, % at 20 µM; hit rate 0.71% among 330,000; active = inhibition of at least 40% at 20 µM;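 note: plate controls were DMSO wells for no effect and DEVD-CHO caspase inhibitor wells for full effect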
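Material: reconstituted apoptosome with Apaf-1, cytochrome c, caspase-9, procaspase-3, dATP / Buffer or medium: pH 7.5 Hepes buffer with CHAPS, BSA, DTT / Also added: cytochrome c with DEVD-Rh110 / Schedule: compound with Apaf-1, dATP, procaspase-3 30 min, then 50 min reaction, room temperature / Technique: rhodamine 110 fluorescence at Ex 480/Em 540 nm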
SENP1 FRET inh: blocks the human SENP1 SUMO protease catalytic domain; hit rate 0.21% among 360,000; inhibition, % at 10 µM; Q9P0U3; recombinant SENP1 catalytic domain, CyPet-SUMO1-YPet FRET cleavage;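 active = inhibition at least 30% at 10 µM, raw YFP signal under a set limit, fluorescence ratio 0.5 to 1.5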;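 note: 0% = enzyme with DMSO and 100% = no enzyme wells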
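Compound: 10 µM single point, 0.5% DMSO; Test system: hSENP1 catalytic domain, recombinant; Timing: 50 min reaction at room temperature; Technique: FRET, CFP and YFP emission; Control set: no-enzyme wells low, DMSO-plus-enzyme wells high control.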
SENP6 inh: inhibitors of human SENP6 protease | Recombinant SENP6 catalytic domain, aminoluciferin luminescence | inhibition, % at 10 µM | hit rate 1.8% among 330,000;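 active = inhibition above about 50% at the single tested dose, limit read from the data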;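 note: plate controls were DMSO wells with enzyme for no effect and DMSO wells lacking enzyme for full effect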
SENP7 inh: SENP7 protease inhibition. Q9BQF6. recombinant SENP7, Z-RLRGG-aminoluciferin luminescence, 40 min. inhibition, % at 5 µM. hit rate 1.5% among 330,000. AID 434973;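 active = inhibition above about 50% at the single test dose, limit read from the data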;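 note: plate controls were DMSO with enzyme for no effect and no enzyme buffer wells for full effect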
SENP8 confirm: human SENP8 inhibition, confirmed; shares compounds with SENP7 inh; Recombinant SENP8, Z-RLRGG-aminoluciferin luminescence, 60 min; inhibition, % at 12.5 µM; hit rate 40% among 6,200; AID 488912;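 active = mean inhibition across replicates above about 50%, limit read from the data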
SENP6 conf: confirmation of human SENP6 protease inhibitors | inhibition, % at 12.5 µM | shares compounds with SENP7 inh | hit rate 58% among 6,200 | AID 488915 | recombinant SENP6, Z-RLRGG-aminoluciferin luminescence
SENP7 confirm: confirmation of human SENP7 protease inhibitors; shares compounds with SENP7 inh; recombinant SENP7, Z-RLRGG-aminoluciferin luminescence, 40 min; inhibition, % at 12.5 µM; hit rate 69% among 6,200; AID 488917
Casp3 SENP sel: selectivity test for SENP inhibitors: human caspase-3 inhibition. shares compounds with SENP7 inh. purified caspase-3, Z-DEVD-aminoluciferin luminescence, 60 min. inhibition, % at 12.5 µM. hit rate 60% among 6,200;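 active = mean inhibition above about 50%, limit read from the data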;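 note: plate controls were enzyme with DMSO for no effect and wells without caspase-3 for full effect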
Target sequence (P42574 28-227 limits assumed): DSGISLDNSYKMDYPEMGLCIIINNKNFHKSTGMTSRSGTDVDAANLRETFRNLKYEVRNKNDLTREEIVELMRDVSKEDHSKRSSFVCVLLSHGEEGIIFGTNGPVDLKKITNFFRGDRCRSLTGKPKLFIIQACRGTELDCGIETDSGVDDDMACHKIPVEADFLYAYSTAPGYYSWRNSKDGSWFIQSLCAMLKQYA
SENP luc ctr: counter-screen for SENP inhibitors: luminescence interference | shares compounds with SENP7 inh | Pre-incubated SENP8/Z-RLRGG-aminoluciferin, luciferase luminescence interference | inhibition, % at 12.5 µM | hit rate 39% among 6,200;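 active = mean inhibition above about 50% when retested at one dose, limit read from the data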;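 note: plate controls were DMSO wells with completed reaction for no effect and substrate without enzyme for full effect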
Active calls of the source: *; / = no result shown. An excerpt weighted towards active compounds, which were near 2.9% of everything screened.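 Rule for the calls, unless noted: active = mean inhibition above about 50% in the one-dose retest (limit read from the data); inactive = the rest.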

SMILES	SENP8 block-1	SENP8 block-2	Apaf-1 inh	SENP1 FRET inh	SENP6 inh	SENP7 inh	SENP8 confirm	SENP6 conf	SENP7 confirm	Casp3 SENP sel	SENP luc ctr
COc1ccc(CNC(=O)[C@H](C)NC(=O)N2CCn3c2nc2ccccc23)cc1	6.5	4.6	-12.4	-0.4	-11.0	2.8	/	/	/	/	/
O=C(Nc1nc2ccc(F)cc2s1)C1=NN(c2ccccc2)C(=O)CC1	25.6	-42.0	7.5	-2.6	55.4*	11.1	-13.3	0.8	20.0	1.0	-5.0
COc1ccc2c(c1OC)C(=O)OC2Nc1nc(-c2ccc(-c3ccccc3)cc2)cs1 (centres undefined)	69.3*	-307.5	2.4	0.1	82.9*	63.1*	50.9*	49.4	56.1*	37.9	73.5*
CCOc1ccc(N/C=C/C(=O)c2ccccc2)c([N+](=O)[O-])c1	96.9*	34.5	9.8	8.1	97.5*	100.9*	93.6*	95.3*	79.6*	96.9*	13.2
Cc1ccccc1Nc1cc2ccccc2c(=O)[nH]1	97.1*	1.4	95.8*	-16.9	90.6*	94.6*	92.3*	98.4*	94.8*	96.4*	13.5
Cc1cc(N=Nc2ccccc2)cc(C)c1NC(=O)C(F)(F)F	/	23.9	/	0.7	/	/	/	/	/	/	/
CSCC(=O)N1CCc2ccc(NC(=O)c3ccccc3Cl)cc2C1	3.4	7.4	-2.6	-1.6	5.1	-6.7	/	/	/	/	/
O=C(NCC1CC1)c1ccc2c3n(nc2c1)-c1ccccc1CO3	77.8*	-224.4	2.2	-2.6	82.3*	68.1*	83.0*	83.9*	98.1*	91.7*	80.0*
Clc1ccccc1-c1ncc(-c2ccccc2)o1	87.5*	-415.7	14.7	1.6	90.6*	92.4*	79.4*	91.5*	98.7*	79.2*	83.7*
CSc1ccc(S(=O)(=O)NCC(=O)OCC(=O)N(C)CC(=O)Nc2ccc(F)cc2)cc1[N+](=O)[O-]	/	18.5	/	-0.8	/	/	/	/	/	/	/
CCc1ccc(OC(=O)Nc2ccccc2)cc1	78.1*	4.5	4.2	0.7	86.2*	37.6	91.1*	90.8*	98.5*	82.3*	78.3*
CC1(C(=O)Nc2cccc(Oc3ccccc3)c2)CCN1Cc1cc2ccccc2o1 (centres undefined)	/	6.0	/	0.5	/	/	/	/	/	/	/
COc1ccc2cc(-c3ccccc3)ncc2c1	92.2*	-193.7	-7.2	-2.5	94.7*	98.2*	79.3*	95.0*	96.1*	86.2*	32.9
CCOC(=O)C1=CCN(S(=O)(=O)c2ccccc2F)C1c1ccccc1 (centres undefined)	/	8.4	/	4.0	/	/	/	/	/	/	/
Cc1nc2sc(-c3ccccc3)nn2c(=O)c1Br	60.4*	-29.5	1.7	0.8	75.2*	73.1*	47.6	33.0	42.4	60.9*	11.1
Cc1ccc(-c2nc(-c3ccncc3)no2)cc1C	79.4*	2.4	12.2	0.5	84.9*	78.0*	53.3*	58.4*	76.4*	65.5*	30.0
O=C(O)c1ccccc1N=Nc1c(O)[nH]c2ccc([N+](=O)[O-])cc12	94.9*	29.0	13.7	-6.4	99.3*	93.5*	97.5*	98.0*	101.1*	94.0*	36.6
O=C(NNc1ccc([N+](=O)[O-])cc1)Nc1ccccc1	1.9	37.1	-2.8	1.1	-11.9	1.4	/	/	/	/	/
Nc1nc(Nc2ccc(Cl)cc2)nc2ccccc12	95.4*	-271.5	9.2	0.0	97.8*	97.3*	96.1*	96.8*	100.8*	93.0*	94.6*
